Measured values: ChEMBL document CHEMBL4325889, “Natural products hybrids: 3,5,4'-Trimethoxystilbene-5,6,7-trimethoxyflavone chimeric analogs as potential cytotoxic agents against diverse human cancer cells” (Eur J Med Chem, 2019)

Assays:
Type in all cases: functional
[1] = test system: NCI-H23; test: Growth inhibition of human NCI-H23 cells at 10 uM after 48 hrs by SRB assay relative to control; details: NCI-H23, 48 h, read-out: GI
Method in brief: (§1)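 Screened at the National Cancer Institute by the standard NCI protocol using the sulforhodamine B assay, which measures cellular protein. Single dose of 10 µM. Result is percent growth inhibition; values above 100% mean cell number fell below the initial population. Values are the average of duplicates.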

[2] = test system: SN12C; test: Growth inhibition of human SN12C cells at 10 uM after 48 hrs by SRB assay relative to control; details: read-out: GI; method in brief: as §1
[3] = test system: NCI-H460; test: Growth inhibition of human NCI-H460 cells at 10 uM after 48 hrs by SRB assay relative to control; details: NCI-H460, 48 h, read-out: GI; method in brief: as §1
[4] = test system: MDA-MB-468; test: Growth inhibition of human MDA-MB-468 cells at 10 uM after 48 hrs by SRB assay relative to control; details: MDA-MB-468, 48 h, read-out: GI; method in brief: as §1
[5] = test system: RXF 393; test: Growth inhibition of human RXF393 cells at 10 uM after 48 hrs by SRB assay relative to control; details: RXF 393, 48 h, read-out: GI; method in brief: as §1
[6] = test system: NCI-H226; test: Growth inhibition of human NCI-H226 cells at 10 uM after 48 hrs by SRB assay relative to control; details: NCI-H226, 48 h, read-out: GI; method in brief: as §1
[7] = test system: ACHN; test: Growth inhibition of human ACHN cells at 10 uM after 48 hrs by SRB assay relative to control; details: read-out: GI; method in brief: as §1
[8] = test system: HCT-15; test: Growth inhibition of human HCT15 cells at 10 uM after 48 hrs by SRB assay relative to control; details: HCT-15, 48 h, read-out: GI; method in brief: as §1
[9] = test system: CCRF-CEM; test: Growth inhibition of human CCRF-CEM cells at 10 uM after 48 hrs by SRB assay relative to control; details: read-out: GI; method in brief: as §1
[10] = test system: SF-295; test: Growth inhibition of human SF295 cells at 10 uM after 48 hrs by SRB assay relative to control; details: SF-295, 48 h, read-out: GI; method in brief: as §1
[11] = test system: MDA-MB-435; test: Growth inhibition of human MDA-MB-435 cells at 10 uM after 48 hrs by SRB assay relative to control; details: MDA-MB-435, 48 h, read-out: GI; method in brief: as §1
[12] = test system: BT-549; test: Growth inhibition of human BT549 cells at 10 uM after 48 hrs by SRB assay relative to control; details: BT-549, 48 h, read-out: GI; method in brief: as §1
[13] = test system: SK-MEL-28; test: Growth inhibition of human SK-MEL-28 cells at 10 uM after 48 hrs by SRB assay relative to control; details: SK-MEL-28, 48 h, read-out: GI; method in brief: as §1
[14] = test system: SW-620; test: Growth inhibition of human SW620 cells at 10 uM after 48 hrs by SRB assay relative to control; details: SW-620, 48 h, read-out: GI
Method in brief: (§2)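 NCI screen against its human cancer cell line panel by the standard NCI protocol, SRB protein stain. Single dose of 10 μM. Percent growth inhibition versus control; values above 100% mean the cell population fell below the starting number. Each value is the mean of duplicates.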

[15] = test system: SNB-75; test: Growth inhibition of human SNB75 cells at 10 uM after 48 hrs by SRB assay relative to control; details: SNB-75, 48 h, read-out: GI; method in brief: as §2
[16] = test system: K562; test: Growth inhibition of human K562 cells at 10 uM after 48 hrs by SRB assay relative to control; details: K562, 48 h, read-out: GI; method in brief: as §1
[17] = test system: RPMI-8226; test: Growth inhibition of human RPMI8226 cells at 10 uM after 48 hrs by SRB assay relative to control; details: RPMI-8226, 48 h, read-out: GI; method in brief: as §1
[18] = test system: SNB-19; test: Growth inhibition of human SNB19 cells at 10 uM after 48 hrs by SRB assay relative to control; details: SNB-19, 48 h, read-out: GI; method in brief: as §2
[19] = test system: Malme-3M; test: Growth inhibition of human MALME-3M cells at 10 uM after 48 hrs by SRB assay relative to control; details: read-out: GI; method in brief: as §1
[20] = test system: SK-MEL-5; test: Growth inhibition of human SK-MEL-5 cells at 10 uM after 48 hrs by SRB assay relative to control; details: SK-MEL-5, 48 h, read-out: GI; method in brief: as §1
[21] = test system: HT-29; test: Growth inhibition of human HT-29 cells at 10 uM after 48 hrs by SRB assay relative to control; details: HT-29, 48 h, read-out: GI; method in brief: as §1
[22] = test system: SF-539; test: Growth inhibition of human SF539 cells at 10 uM after 48 hrs by SRB assay relative to control; details: SF-539, 48 h, read-out: GI; method in brief: as §1
[23] = test system: MOLT-4; test: Growth inhibition of human MOLT4 cells at 10 uM after 48 hrs by SRB assay relative to control; details: MOLT-4, 48 h, read-out: GI; method in brief: as §1
[24] = test system: OVCAR-8; test: Growth inhibition of human OVCAR8 cells at 10 uM after 48 hrs by SRB assay relative to control; details: OVCAR-8, 48 h, read-out: GI; method in brief: as §1
[25] = test system: NCI-H522; test: Growth inhibition of human NCI-H522 cells at 10 uM after 48 hrs by SRB assay relative to control; details: NCI-H522, 48 h, read-out: GI; method in brief: as §1
[26] = test system: DU-145; test: Growth inhibition of human DU145 cells at 10 uM after 48 hrs by SRB assay relative to control; details: DU-145, 48 h, read-out: GI; method in brief: as §1
[27] = test system: HL-60(TB); test: Growth inhibition of human HL-60(TB) cells at 10 uM after 48 hrs by SRB assay relative to control; details: HL-60, 48 h, read-out: GI
Method in brief: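 Run at NCI under its standard single-dose protocol against a leukemia cell panel. Cells were exposed to 10 µM; growth was read by sulforhodamine B staining of cellular protein and expressed as % growth inhibition versus untreated control. Values above 100% mean the cell population fell below the starting count (cytocidal). Each value is the average of duplicates.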

[28] = test system: OVCAR-5; test: Growth inhibition of human OVCAR5 cells at 10 uM after 48 hrs by SRB assay relative to control; details: OVCAR-5, 48 h, read-out: GI; method in brief: as §1
[29] = test system: 786-0; test: Growth inhibition of human 786-0 cells at 10 uM after 48 hrs by SRB assay relative to control; details: 786-0, 48 h, read-out: GI; method in brief: as §1
[30] = test system: PC-3; test: Growth inhibition of human PC3 cells at 10 uM after 48 hrs by SRB assay relative to control; details: PC-3, 48 h, read-out: GI; method in brief: as §1
[31] = test system: IGROV-1; test: Growth inhibition of human IGROV1 cells at 10 uM after 48 hrs by SRB assay relative to control; details: IGROV-1, 48 h, read-out: GI; method in brief: as §1
[32] = test system: TK-10; test: Growth inhibition of human TK10 cells at 10 uM after 48 hrs by SRB assay relative to control; details: TK-10, 48 h, read-out: GI; method in brief: as §2
[33] = test system: HOP-62; test: Growth inhibition of human HOP62 cells at 10 uM after 48 hrs by SRB assay relative to control; details: HOP-62, 48 h, read-out: GI; method in brief: as §1

SMILES	inhibition of growth at 10 µM [1]	inhibition of growth at 10 µM [2]	inhibition of growth at 10 µM [3]	inhibition of growth at 10 µM [4]	inhibition of growth at 10 µM [5]	inhibition of growth at 10 µM [6]	inhibition of growth at 10 µM [7]	inhibition of growth at 10 µM [8]	inhibition of growth at 10 µM [9]	inhibition of growth at 10 µM [10]	inhibition of growth at 10 µM [11]	inhibition of growth at 10 µM [12]	inhibition of growth at 10 µM [13]	inhibition of growth at 10 µM [14]	inhibition of growth at 10 µM [15]	inhibition of growth at 10 µM [16]	inhibition of growth at 10 µM [17]	inhibition of growth at 10 µM [18]	inhibition of growth at 10 µM [19]	inhibition of growth at 10 µM [20]	other results
COc1ccc(C(=O)Nc2cccc(-c3cc(=O)c4c(OC)c(OC)c(OC)cc4o3)c2)cc1	42.5%	50%	57.9%	24.8%	46.4%	30.1%	53%	54.8%	72.5%	40.4%	30.4%	48.6%	31%	12%	32.4%	79.4%	81.2%	35.4%	46.6%	49.8%	inhibition of growth at 10 µM [21]: 53.3%; inhibition of growth at 10 µM [22]: 33.7%; inhibition of growth at 10 µM [23]: 76.7%; inhibition of growth at 10 µM [24]: 42.1%; inhibition of growth at 10 µM [25]: 55.5%; inhibition of growth at 10 µM [26]: 43.5%; inhibition of growth at 10 µM [27]: 55.2%; inhibition of growth at 10 µM [28]: 4.43%; inhibition of growth at 10 µM [29]: 45%; inhibition of growth at 10 µM [30]: 68.1%; inhibition of growth at 10 µM [31]: 46.1%; inhibition of growth at 10 µM [32]: 23.3%; inhibition of growth at 10 µM [33]: 27.5%
COc1ccccc1C(=O)Nc1cccc(-c2cc(=O)c3c(O)c(OC)c(OC)cc3o2)c1	1.58%	5.29%	-2.21%	-22.9%	-12.1%	13%	5.14%	3.51%	5.53%	6.16%	1.26%	25.1%	-1.9%	10.5%	16.4%	15.5%	21.6%	25.4%	-12.7%	13.4%	inhibition of growth at 10 µM [21]: 2.63%; inhibition of growth at 10 µM [22]: 9.52%; inhibition of growth at 10 µM [23]: 6.77%; inhibition of growth at 10 µM [24]: 17.5%; inhibition of growth at 10 µM [25]: 41%; inhibition of growth at 10 µM [26]: -2.87%; inhibition of growth at 10 µM [27]: 0.6%; inhibition of growth at 10 µM [28]: 5.27%; inhibition of growth at 10 µM [29]: 11.3%; inhibition of growth at 10 µM [30]: 10.3%; inhibition of growth at 10 µM [31]: 3.04%; inhibition of growth at 10 µM [32]: -0.86%; inhibition of growth at 10 µM [33]: 16.5%
